# According to ChEMBL document CHEMBL4024793, “Development of Stem-Cell-Mobilizing Agents Targeting CXCR4 Receptor for Peripheral Blood Stem Cell Transplantation and Beyond” (J Med Chem, 2018):
# Columns and labels:
# [1] = biological target: C-X-C chemokine receptor type 5 (Homo sapiens) (UniProt P32302); experiment: Antagonist activity at human CXCR5 expressed in CHOK1 cells assessed as inhibition of CXCL13-induced cAMP accumulation at 10 uM preincubated for 30 mins followed agonist addition measured after 30 to 60 mins; format: functional, cell-based
# How it was run: (§1)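 GPCR cAMP assay with a single test concentration of 10 μM; result expressed as percentage inhibition for each chemokine receptor.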
# Mus musculus [2] = experiment: Induction hematopoietic stem cell mobilization in sc dosed C57BL/6 mouse assessed as increase in CXCR4+ cells in blood measured after 2 hrs by APC-conjugated anti-CXCR4 -staining based flow cytometry relative to vehicle control; format: functional; conditions: C57BL/6, sc, read-out: MED
# How it was run: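 Male C57BL/6 mice, 8–10 weeks old, given a single SC injection at escalating doses of 1, 6, 20, 35 and 50 mg/kg. Blood collected 2 h later and stained with antibodies including APC-anti-CXCR4. CXCR4⁺ cells counted by flow cytometry, at least 60,000 events per sample. n = 3 per group; mean ± SEM; t test against vehicle.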
# Cytochrome P450 3A4 = Cytochrome P450 3A4 (Homo sapiens, UniProt P08684); experiment: Inhibition of human liver microsomal CYP3A4; format: ADME
# Mus musculus [3] = experiment: Induction hematopoietic stem cell mobilization in C57BL/6 mouse assessed as increase in CXCR4+ cells in blood at 35 mg/kg, sc measured after 2 hrs by APC-conjugated anti-CXCR4-staining based flow cytometry relative to vehicle control; format: functional
# How it was run: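 Male C57BL/6 mice, 8–10 weeks old, received SC doses escalating through 1, 6, 20, 35 and 50 mg/kg. Blood was drawn 2 h after dosing and labelled with APC-conjugated anti-CXCR4 (clone 2B11). CXCR4⁺ cells were counted by flow cytometry, at least 60,000 events per point. Mean ± SEM, n = 3 per group, t test against vehicle.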
# Mus musculus [4] = experiment: In vivo antagonist activity at CXCR4 in C57BL/6 mouse assessed as induction of lymphocytes molization at 35 mg/kg, sc measured after 2 hrs relative to untreated control; format: functional
# [5] = biological target: C-C chemokine receptor type 6 (Homo sapiens) (UniProt P51684); experiment: Antagonist activity at human CCR6 expressed in CHOK1 cells assessed as inhibition of CCL20-induced cAMP accumulation at 10 uM preincubated for 30 mins followed agonist addition measured after 30 to 60 mins; format: functional, cell-based; how it was run: as §1
# Cytochrome P450 1A2 = Cytochrome P450 1A2 (Homo sapiens, UniProt P05177); experiment: Inhibition of human liver microsomal CYP1A2; format: ADME
# [6] = biological target: C-X-C chemokine receptor type 6 (Homo sapiens) (UniProt O00574); experiment: Antagonist activity at human CXCR6 at 10 uM preincubated for 30 mins followed agonist addition measured after 30 to 60 mins by cAMP assay; format: functional; how it was run: as §1
# C-X-C chemokine receptor type 6 (Homo sapiens), sequence (O00574 whole entry, looked up): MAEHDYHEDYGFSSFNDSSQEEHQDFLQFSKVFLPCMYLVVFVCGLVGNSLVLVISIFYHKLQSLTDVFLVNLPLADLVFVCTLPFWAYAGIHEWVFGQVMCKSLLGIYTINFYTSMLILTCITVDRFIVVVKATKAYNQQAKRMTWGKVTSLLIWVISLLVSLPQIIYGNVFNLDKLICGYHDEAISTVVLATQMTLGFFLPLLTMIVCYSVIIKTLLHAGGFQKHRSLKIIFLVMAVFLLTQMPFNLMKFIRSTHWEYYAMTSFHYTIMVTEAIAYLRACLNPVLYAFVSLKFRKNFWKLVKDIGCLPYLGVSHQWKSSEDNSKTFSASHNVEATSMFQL
# Cytochrome P450 1A2, sequence (P05177 whole entry): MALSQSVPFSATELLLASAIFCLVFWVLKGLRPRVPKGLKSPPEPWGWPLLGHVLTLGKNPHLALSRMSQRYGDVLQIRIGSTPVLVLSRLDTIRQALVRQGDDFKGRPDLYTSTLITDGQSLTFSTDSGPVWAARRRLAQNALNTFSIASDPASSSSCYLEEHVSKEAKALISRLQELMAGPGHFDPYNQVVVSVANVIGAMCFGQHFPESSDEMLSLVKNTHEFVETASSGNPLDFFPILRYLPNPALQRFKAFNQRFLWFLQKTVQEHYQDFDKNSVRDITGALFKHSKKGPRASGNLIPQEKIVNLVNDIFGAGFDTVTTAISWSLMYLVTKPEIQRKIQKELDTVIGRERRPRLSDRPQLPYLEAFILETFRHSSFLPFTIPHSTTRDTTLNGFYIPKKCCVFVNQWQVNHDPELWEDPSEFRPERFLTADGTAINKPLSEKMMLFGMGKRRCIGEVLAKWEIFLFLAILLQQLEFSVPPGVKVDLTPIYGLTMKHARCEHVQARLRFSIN
# Cytochrome P450 3A4, sequence (P08684 whole entry): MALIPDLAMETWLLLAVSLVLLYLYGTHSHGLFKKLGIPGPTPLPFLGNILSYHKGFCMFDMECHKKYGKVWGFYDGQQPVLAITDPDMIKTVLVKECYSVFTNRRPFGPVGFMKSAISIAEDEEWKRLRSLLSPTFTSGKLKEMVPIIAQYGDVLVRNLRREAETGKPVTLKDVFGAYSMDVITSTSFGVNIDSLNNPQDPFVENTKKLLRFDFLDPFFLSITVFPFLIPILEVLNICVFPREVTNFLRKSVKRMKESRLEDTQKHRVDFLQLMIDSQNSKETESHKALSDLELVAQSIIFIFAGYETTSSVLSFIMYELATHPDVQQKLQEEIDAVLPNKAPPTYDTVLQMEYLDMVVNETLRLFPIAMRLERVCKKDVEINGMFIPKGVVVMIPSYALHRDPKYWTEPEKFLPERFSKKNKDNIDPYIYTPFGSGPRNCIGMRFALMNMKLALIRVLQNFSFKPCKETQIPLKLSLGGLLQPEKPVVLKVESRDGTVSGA
# C-C chemokine receptor type 6 (Homo sapiens), sequence (P51684 whole entry): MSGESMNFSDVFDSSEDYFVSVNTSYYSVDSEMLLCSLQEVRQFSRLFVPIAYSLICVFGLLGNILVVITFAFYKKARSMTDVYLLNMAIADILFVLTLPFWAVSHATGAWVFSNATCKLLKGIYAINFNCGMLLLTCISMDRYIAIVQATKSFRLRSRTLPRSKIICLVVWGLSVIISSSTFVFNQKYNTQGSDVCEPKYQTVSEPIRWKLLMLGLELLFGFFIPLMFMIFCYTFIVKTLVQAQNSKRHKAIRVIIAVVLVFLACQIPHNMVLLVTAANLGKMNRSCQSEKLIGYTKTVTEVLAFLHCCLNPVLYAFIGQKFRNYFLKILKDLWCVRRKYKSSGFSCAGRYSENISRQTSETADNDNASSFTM
# C-X-C chemokine receptor type 5 (Homo sapiens), sequence (P32302 whole entry): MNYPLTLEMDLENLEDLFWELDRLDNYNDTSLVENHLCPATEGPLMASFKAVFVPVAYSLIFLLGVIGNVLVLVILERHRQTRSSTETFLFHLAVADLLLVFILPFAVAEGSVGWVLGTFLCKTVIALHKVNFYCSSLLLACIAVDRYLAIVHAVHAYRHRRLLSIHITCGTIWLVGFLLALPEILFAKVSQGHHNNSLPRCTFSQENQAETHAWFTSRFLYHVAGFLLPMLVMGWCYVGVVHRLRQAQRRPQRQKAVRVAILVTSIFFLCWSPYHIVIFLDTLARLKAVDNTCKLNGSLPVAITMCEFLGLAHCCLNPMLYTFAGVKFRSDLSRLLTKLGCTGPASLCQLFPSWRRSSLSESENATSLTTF
compound,measurement,setting,value
Cc1cc(NC2CCN(C(=O)CCNCC(=O)O)CC2)nc(NCc2cn(CCCNCCCNC3CCCCC3)nn2)n1,Efficacy,[1],-11%
same,minimal effective dose,Mus musculus [2],6 mg/kg
same,IC50,Cytochrome P450 3A4,> 100 µM
same,fold change (FC),Mus musculus [3],3
same,fold change (FC),Mus musculus [4],2 - 4
same,Efficacy,[5],-2.2%
same,IC50,Cytochrome P450 1A2,> 100 µM
same,Efficacy,[6],-3.9%
